Screening results from PubChem.
TAAR1 ag – human TAAR1 agonism. AID 624467. 360,000 compounds, 0.99% hits. Q96RJ0. CHO RD-HGA16 TAAR1, Fluo-8 calcium fluorescence; vehicle wells 0%, saturating PEA agonist 100%. activation, % at 3 µM;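 active = activation above the mean activation of all test compounds in the run plus 3 SD, cut at about 38% in these data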
Target sequence (Q96RJ0 whole entry, looked up): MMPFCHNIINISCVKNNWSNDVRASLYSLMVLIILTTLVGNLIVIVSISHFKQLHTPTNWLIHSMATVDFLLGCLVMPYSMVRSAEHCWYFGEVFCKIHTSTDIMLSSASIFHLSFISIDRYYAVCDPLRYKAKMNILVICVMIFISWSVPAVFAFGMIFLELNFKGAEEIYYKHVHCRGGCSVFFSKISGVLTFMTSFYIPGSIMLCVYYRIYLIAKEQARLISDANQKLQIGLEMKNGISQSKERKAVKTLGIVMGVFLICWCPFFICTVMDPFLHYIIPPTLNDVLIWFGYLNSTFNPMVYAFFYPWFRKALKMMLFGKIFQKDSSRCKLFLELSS
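Test system: RD-HGA16 (CHO) cells co-expressing Gα16 and hTAAR1 | Doses: Single dose, 3 µM | Schedule: 17-24 h seeding, 75 min 37 °C dye, 30 min RT | Evaluation: % activation from peak over basal fluorescence ratio, DMSO-to-PEA scaled | Technique: Kinetic Fluo-8 calcium fluorescence | Benchmarks: Low control DMSO, high control PEA (EC100)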
OX1R antag-1 – OX1R (human) antagonism; 330,000 compounds, 1.8% hits; OX1R-expressing cells, FRET antagonist read-out; inhibition, % at 6.6 µM; O43613; in the data active = inhibition mostly above about 38%, no sharp cut-off; inactive = mostly below about 40%;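 also: 0% = agonist challenge alone and 100% = reference antagonist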
CHO parental Ca – counter-screen: ATP calcium response change in parental CHO cells; parental CHO-K1, ATP-induced calcium, Fluo-8 fluorescence; inhibition, % at 5.6 µM; 330,000 compounds, 0.63% hits; AID 463079;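 active = inhibition above that plate's mean sample inhibition plus 3 SD, cut at about 26% in these data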;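 also: 0% = ATP-challenged DMSO wells and 100% = DMSO wells without ATP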
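test system = CHO parental line | reagent = ATP stimulus | measured by = intracellular calcium via Fluo-8 no-wash fluorescent dye | control set = ATP and no-ATP DMSO wells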
TAAR1 antagonist – antagonists of human TAAR1; Q96RJ0; CHO RD-HGA16 TAAR1, Fluo-8 calcium fluorescence, antagonist; inhibition, % at 3 µM; 360,000 compounds, 1.5% hits; AID 624466;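 active = inhibition above a per-plate cutoff, the mean inhibition of test compounds on that plate plus 3 SD, cut at about 49% in these data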;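 also: 0% = DMSO plus EC80 beta-PEA response and 100% = DMSO alone without agonist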
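Assay system: CHO-derived RD-HGA16 cells stably expressing human TAAR1 plus Gα16. Timing: 140 s kinetic read after compound, 140 s after agonist. Technique: kinetic Fluo-8 calcium fluorescence measurement. Measure: % inhibition of agonist calcium response.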
OX1R antag-2 – blocks the human orexin 1 receptor; O43613; CHO/OX1R cells, Fluo-8 calcium fluorescence, orexin A; inhibition, % at 5 µM; 330,000 compounds, 0.43% hits; AID 434989;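 active = inhibition above its plate's threshold, mean inhibition of all tested compounds on the plate plus 3 SD, cut at about 37% in these data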;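 also: 0% = orexin A challenge wells and 100% = SB-334867-A antagonist wells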
* marks the source's active call; other numbers are inactive results. Sampled rows, rich in hits. Any-hit rate of the full collection: about 3.9%.

Results for O=C(Cn1c(=S)[nH]c2ccccc2c1=O)NCCc1ccccc1 ?
TAAR1 ag: 38.2*; OX1R antag-1: 3.5; CHO parental Ca: -10.5; TAAR1 antagonist: -15.8; OX1R antag-2: -22.1

What do the screens show for `CC(C)(C)N1C(=O)c2ccccc2NC(=O)C1C(=O)NCc1ccco1` (stereo not given)?
TAAR1 ag: 0.9; TAAR1 antagonist: -0.5

How did CCOC(=O)[C@@H](NC(=O)/C=C/[C@H]1O[C@@H](n2ccc(=O)[nH]c2=O)[C@H](O)[C@@H]1O)C(C)C do in these assays?
TAAR1 ag: 0.1; TAAR1 antagonist: -2.3

What do the screens show for `Cc1cn2c(N)c(/C=C3\C=Nc4ccccc43)c(=O)nc2s1`?
TAAR1 ag: 5.4; OX1R antag-1: 45.0*; CHO parental Ca: -8.5; TAAR1 antagonist: -0.9; OX1R antag-2: -11.2

What do the screens show for `COc1ccc(S(=O)(=O)Nc2ccc(S(=O)(=O)N3CCOCC3)cc2)cc1`?
TAAR1 ag: 2.2; OX1R antag-1: 16.9; CHO parental Ca: -5.4; TAAR1 antagonist: 16.3; OX1R antag-2: -10.7

How did O=C(CCC(=O)Nc1ccc(Br)cc1)N/N=C/c1ccccc1O do in these assays?
TAAR1 ag: 38.5*; OX1R antag-1: 11.0; CHO parental Ca: -22.2; TAAR1 antagonist: 47.2; OX1R antag-2: -17.1

Results for Cc1onc(-c2ccccc2)c1CNC(=O)Nc1ccc(C(F)(F)F)cc1 ?
TAAR1 ag: 5.7; OX1R antag-1: 48.7*; CHO parental Ca: 19.6; TAAR1 antagonist: -25.3; OX1R antag-2: 27.2

What do the screens show for `Cc1cc(SCC(=O)Nc2cccc(S(=O)(=O)NC3=NCCCCC3)c2)nc2ccccc12`?
TAAR1 ag: 10.9; OX1R antag-1: 47.2; CHO parental Ca: -0.3; TAAR1 antagonist: 49.0*; OX1R antag-2: -20.8

How did CN1OC[C@@H]2CN(C(=O)CCc3ccccc3)[C@H](c3ccc(-n4ccnc4)cc3)C[C@@H]21 do in these assays?
TAAR1 ag: 1.7; TAAR1 antagonist: -9.4

How did c1ccc(CCN(Cc2ccccc2)Cc2nc(C3CC3)no2)cc1 do in these assays?
TAAR1 ag: 38.0*; OX1R antag-1: 14.0; CHO parental Ca: -27.1; TAAR1 antagonist: -5.4; OX1R antag-2: -49.3

What do the screens show for `Nc1nnc(SCC(=O)OCC(=O)Nc2ccc(Br)cc2)s1`?
TAAR1 ag: 44.1*; OX1R antag-1: 11.7; CHO parental Ca: 2.0; TAAR1 antagonist: 1.2; OX1R antag-2: 8.9

How did CC(/C=N/NC(=O)c1cc(-c2ccc(C)o2)[nH]n1)=C\c1ccccc1 do in these assays?
TAAR1 ag: 3.3; OX1R antag-1: 59.0*; CHO parental Ca: -14.4; TAAR1 antagonist: 17.9; OX1R antag-2: 2.1

What do the screens show for `C[C@@H]1CN([C@H](C)CO)C(=O)CCCn2cc(nn2)CO[C@H]1CN(C)C(=O)c1ccccc1`?
TAAR1 ag: 3.0; TAAR1 antagonist: 10.3

What do the screens show for `O=c1cc(-c2ccc(O)cc2)oc2c1ccc1ccccc12`?
TAAR1 ag: 7.3; OX1R antag-1: 44.3*; CHO parental Ca: -3.4; TAAR1 antagonist: 13.3; OX1R antag-2: -5.1

Results for Cc1nnc(SCC(=O)N2CCCCC2)s1 ?
TAAR1 ag: 6.3; OX1R antag-1: -2.4; CHO parental Ca: -1.9; TAAR1 antagonist: 6.7; OX1R antag-2: -8.4

What do the screens show for `COc1cccc(/C=C2/SC(=S)N(CCCC(=O)Nc3ccc(O)cc3)C2=O)c1`?
TAAR1 ag: -1.4; OX1R antag-1: 73.0*; CHO parental Ca: -9.5; TAAR1 antagonist: -24.4; OX1R antag-2: 10.5

What do the screens show for `Clc1ccc(-c2nnc(SCc3nc4ccccc4[nH]3)o2)c(Cl)c1`?
TAAR1 ag: 0.8; OX1R antag-1: 27.6; CHO parental Ca: -20.3; TAAR1 antagonist: 13.8; OX1R antag-2: -5.1

What do the screens show for `Clc1ccccc1CSc1nnc(-c2ccccn2)n1Cc1ccco1`?
TAAR1 ag: 11.6; OX1R antag-1: 57.3*; CHO parental Ca: -23.6; TAAR1 antagonist: 17.7; OX1R antag-2: 23.6

What do the screens show for `CC(C)(C)S(=O)(=O)N1Cc2cc(CO)ccc2[C@@H]1CCO`?
TAAR1 ag: 3.2; TAAR1 antagonist: -9.7

Results for CSc1ccccc1NC(=O)c1cc(-c2ccco2)on1 ?
TAAR1 ag: 6.6; OX1R antag-1: 65.9*; CHO parental Ca: -1.5; TAAR1 antagonist: -1.3; OX1R antag-2: -6.5

How did COc1ccc(OC)c(NC(=O)C2(C)CCN2C(=O)C2(c3ccc(Cl)cc3)CCC2)c1 (stereo not given) do in these assays?
TAAR1 ag: -0.4; TAAR1 antagonist: 0.1
